ChEMBL document CHEMBL4257460, “Synthesis and antifungal activity of novel oxazolidin-2-one-linked 1,2,3-triazole derivatives” (2017)
Converted amounts (≈) assume the structure as drawn.

What was measured:
Assay type in all cases: functional
Candida albicans = experiment: Antifungal activity against Candida albicans ATCC 10231 by M27-A3 guideline based method
Summary of the method: (§1)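 Broth microdilution per CLSI (M38-A for filamentous fungi, M27-A3 for yeasts), in MOPS-buffered RPMI-1640 medium. Itraconazole served as the reference antifungal. The MIC was read as the endpoint and expressed in µg/mL.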

Candida tropicalis = experiment: Antifungal activity against Candida tropicalis ATCC 13803 by M27-A3 guideline based method; summary of the method: as §1
Cyberlindnera jadinii = experiment: Antifungal activity against Candida utilis ATCC 9226 by M27-A3 guideline based method; conditions: Williopsis jadinii; summary of the method: as §1
Pichia kudriavzevii = experiment: Antifungal activity against Candida krusei ATCC 14243 by M27-A3 guideline based method; summary of the method: as §1
Nakaseomyces glabratus = experiment: Antifungal activity against Candida glabrata ATCC 34138 by M27-A3 guideline based method; summary of the method: as §1
Candida parapsilosis = experiment: Antifungal activity against Candida parapsilosis ATCC 22019 by M27-A3 guideline based method; conditions: Lodderomyces parapsilosis; summary of the method: as §1
Mucor hiemalis = experiment: Antifungal activity against Mucor hiemalis ATCC 8690 by M38-A guideline based method; summary of the method: as §1
Aspergillus fumigatus = experiment: Antifungal activity against Aspergillus fumigatus ATCC 16907 by M38-A guideline based method; summary of the method: as §1
[1] = tested on: Cutaneotrichosporon cutaneum; experiment: Antifungal activity against Trichosporon cutaneum ATCC 28592 by M38-A guideline based method; summary of the method: as §1
Rhizopus arrhizus = experiment: Antifungal activity against Rhizopus oryzae ATCC 10329by M38-A guideline based method; summary of the method: as §1

| SMILES | MIC (Candida albicans) | MIC (Candida tropicalis) | MIC (Cyberlindnera jadinii) | MIC (Pichia kudriavzevii) | MIC (Nakaseomyces glabratus) | MIC (Candida parapsilosis) | MIC (Mucor hiemalis) | MIC (Aspergillus fumigatus) | MIC [1] | MIC (Rhizopus arrhizus) |
| --- | --- | --- | --- | --- | --- | --- | --- | --- | --- | --- |
| CCC(C)n1ncn(-c2ccc(N3CCN(c4ccc(OCC5COC(Cn6cncn6)(c6ccc(Cl)cc6Cl)O5)cc4)CC3)cc2)c1=O (stereo not given) [ITRACONAZOLE] | 0.03 µg/mL (≈ 0.0425 µM) | 0.06 µg/mL (≈ 0.085 µM) | 0.25 µg/mL (≈ 0.354 µM) | 0.25 µg/mL (≈ 0.354 µM) | 1 µg/mL (≈ 1.42 µM) | 0.06 µg/mL (≈ 0.085 µM) | 4 µg/mL (≈ 5.67 µM) | 1 µg/mL (≈ 1.42 µM) | 8 µg/mL (≈ 11.3 µM) | 1 µg/mL (≈ 1.42 µM) |
| O=C(c1ccccc1)c1nnn(CCn2c(-c3ccccc3)c(-c3ccccc3)oc2=O)c1-c1ccccc1 | 8 µg/mL (≈ 15.6 µM) | 8 µg/mL (≈ 15.6 µM) | 8 µg/mL (≈ 15.6 µM) | 8 µg/mL (≈ 15.6 µM) | 2 µg/mL (≈ 3.9 µM) | 8 µg/mL (≈ 15.6 µM) | 16 µg/mL (≈ 31.2 µM) | 16 µg/mL (≈ 31.2 µM) | 8 µg/mL (≈ 15.6 µM) | 16 µg/mL (≈ 31.2 µM) |
| Cc1ccc(S(=O)(=O)c2nnn(CCn3c(-c4ccccc4)c(-c4ccccc4)oc3=O)c2-c2ccc([N+](=O)[O-])cc2)cc1 | 4 µg/mL (≈ 6.58 µM) | 8 µg/mL (≈ 13.2 µM) | 4 µg/mL (≈ 6.58 µM) | 0.25 µg/mL (≈ 0.411 µM) | 4 µg/mL (≈ 6.58 µM) | 8 µg/mL (≈ 13.2 µM) | 16 µg/mL (≈ 26.3 µM) | 2 µg/mL (≈ 3.29 µM) | 8 µg/mL (≈ 13.2 µM) | 16 µg/mL (≈ 26.3 µM) |
| Cc1ccc(S(=O)(=O)c2nnn(CCn3c(-c4ccccc4)c(-c4ccccc4)oc3=O)c2-c2ccccc2)cc1 | 8 µg/mL (≈ 14.2 µM) | 8 µg/mL (≈ 14.2 µM) | 8 µg/mL (≈ 14.2 µM) | 0.5 µg/mL (≈ 0.889 µM) | 1 µg/mL (≈ 1.78 µM) | 8 µg/mL (≈ 14.2 µM) | 4 µg/mL (≈ 7.11 µM) | 2 µg/mL (≈ 3.55 µM) | 8 µg/mL (≈ 14.2 µM) | 16 µg/mL (≈ 28.4 µM) |
| Cc1ccc(-c2c(S(=O)(=O)c3ccc(C)cc3)nnn2CCn2c(-c3ccccc3)c(-c3ccccc3)oc2=O)cc1 | 1 µg/mL (≈ 1.73 µM) | 8 µg/mL (≈ 13.9 µM) | 4 µg/mL (≈ 6.94 µM) | 8 µg/mL (≈ 13.9 µM) | 2 µg/mL (≈ 3.47 µM) | 0.25 µg/mL (≈ 0.434 µM) | 16 µg/mL (≈ 27.7 µM) | 8 µg/mL (≈ 13.9 µM) | 8 µg/mL (≈ 13.9 µM) | 16 µg/mL (≈ 27.7 µM) |
| N#Cc1nnn(CCn2c(-c3ccccc3)c(-c3ccccc3)oc2=O)c1-c1ccccc1 | 8 µg/mL (≈ 18.5 µM) | 8 µg/mL (≈ 18.5 µM) | 8 µg/mL (≈ 18.5 µM) | 0.5 µg/mL (≈ 1.15 µM) | 0.12 µg/mL (≈ 0.277 µM) | 8 µg/mL (≈ 18.5 µM) | 2 µg/mL (≈ 4.61 µM) | 16 µg/mL (≈ 36.9 µM) | 8 µg/mL (≈ 18.5 µM) | 16 µg/mL (≈ 36.9 µM) |
| Cc1ccc(S(=O)(=O)c2nnn(CCn3c(-c4ccccc4)c(-c4ccccc4)oc3=O)c2-c2cccs2)cc1 | 8 µg/mL (≈ 14.1 µM) | 8 µg/mL (≈ 14.1 µM) | 8 µg/mL (≈ 14.1 µM) | 8 µg/mL (≈ 14.1 µM) | 1 µg/mL (≈ 1.76 µM) | 8 µg/mL (≈ 14.1 µM) | 16 µg/mL (≈ 28.1 µM) | 8 µg/mL (≈ 14.1 µM) | 8 µg/mL (≈ 14.1 µM) | 16 µg/mL (≈ 28.1 µM) |
| CC(=O)c1nnn(CCn2c(-c3ccccc3)c(-c3ccccc3)oc2=O)c1C | 8 µg/mL (≈ 20.6 µM) | 8 µg/mL (≈ 20.6 µM) | 8 µg/mL (≈ 20.6 µM) | 8 µg/mL (≈ 20.6 µM) | 2 µg/mL (≈ 5.15 µM) | 4 µg/mL (≈ 10.3 µM) | 16 µg/mL (≈ 41.2 µM) | 16 µg/mL (≈ 41.2 µM) | 8 µg/mL (≈ 20.6 µM) | 8 µg/mL (≈ 20.6 µM) |
| Cc1ccc(S(=O)(=O)c2nnn(CCn3c(-c4ccccc4)c(-c4ccccc4)oc3=O)c2-c2ccc(Cl)cc2)cc1 | 8 µg/mL (≈ 13.4 µM) | 8 µg/mL (≈ 13.4 µM) | 8 µg/mL (≈ 13.4 µM) | 8 µg/mL (≈ 13.4 µM) | 4 µg/mL (≈ 6.7 µM) | 8 µg/mL (≈ 13.4 µM) | 16 µg/mL (≈ 26.8 µM) | 4 µg/mL (≈ 6.7 µM) | 8 µg/mL (≈ 13.4 µM) | 16 µg/mL (≈ 26.8 µM) |
| Cc1ccc(S(=O)(=O)c2nnn(CCn3c(-c4ccccc4)c(-c4ccccc4)oc3=O)c2-c2cccc([N+](=O)[O-])c2)cc1 | 8 µg/mL (≈ 13.2 µM) | 8 µg/mL (≈ 13.2 µM) | 8 µg/mL (≈ 13.2 µM) | 8 µg/mL (≈ 13.2 µM) | 0.12 µg/mL (≈ 0.197 µM) | 0.5 µg/mL (≈ 0.823 µM) | 16 µg/mL (≈ 26.3 µM) | 16 µg/mL (≈ 26.3 µM) | 2 µg/mL (≈ 3.29 µM) | 16 µg/mL (≈ 26.3 µM) |
| Cc1ccc(S(=O)(=O)c2nnn(CCn3c(-c4ccccc4)c(-c4ccccc4)oc3=O)c2-c2ccc(Cl)s2)cc1 | 8 µg/mL (≈ 13.3 µM) | 8 µg/mL (≈ 13.3 µM) | 8 µg/mL (≈ 13.3 µM) | 2 µg/mL (≈ 3.32 µM) | 2 µg/mL (≈ 3.32 µM) | 4 µg/mL (≈ 6.63 µM) | 16 µg/mL (≈ 26.5 µM) | 16 µg/mL (≈ 26.5 µM) | 8 µg/mL (≈ 13.3 µM) | 16 µg/mL (≈ 26.5 µM) |
